Reference: publication PMC10582670 (Clinical and Translational Science, 2023)
Where “and” joins values, the source holds several entries; their conditions need not be identical. Equal entries are not always repeated.

Test system: healthy volunteers
Test: Safety and tolerability
Assay type: in vivo, human
How it was run: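 Healthy volunteers aged 18–55 y, BMI 18–30 kg/m², randomised double-blind 8:2 to once-daily oral drug or placebo for up to 14 days, with follow-up visits on days 21 and 42. Treatment-emergent AEs coded with MedDRA 23.1 and graded with the WHO toxicity scale, alongside ECGs, laboratory tests and vital signs. The safety population was all subjects receiving at least one dose.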

[1] = SAD (fasted) All GDC-8264, n = 28

## O=C(c1nc2n(n1)[C@H](c1ccccc1)C[C@@H]2F)C1CC1 [GDC‐8264]
SAD (fasted) 75 mg, n = 5
  No. of TEAEs: 8
  No. of deaths: 0 no. of subjects (%)
  No. of subjects with at least one Related TEAE: 1 (20.0) no. of subjects (%)
  No. of subjects with at least one Serious TEAE: 0 no. of subjects (%)
  No. of subjects with at least one TEAE: 3 (60.0) no. of subjects (%)
  No. of subjects withdrawn from study due to a TEAE: 0 no. of subjects (%)
  TEAE Abdominal pain: 0 no. of subjects (%)
  TEAE Back pain: 1 (20.0) no. of subjects (%)
  TEAE Catheter site pain: 0 no. of subjects (%)
  TEAE Dermatitis contact: 2 (40.0) no. of subjects (%)
  TEAE Diarrhea: 0 no. of subjects (%)
  TEAE Dizziness: 0 no. of subjects (%)
  TEAE Dyspepsia: 0 no. of subjects (%)
  TEAE Gastrointestinal sounds abnormal: 1 (20.0) no. of subjects (%)
  TEAE Gingivitis: 0 no. of subjects (%)
  TEAE Headache: 0 no. of subjects (%)
  TEAE Medical device site dermatitis: 0 no. of subjects (%)
  TEAE Myalgia: 1 (20.0) no. of subjects (%)
  TEAE Nausea: 2 (40.0) no. of subjects (%)
  TEAE Presyncope: 0 no. of subjects (%)
  TEAE Somnolence: 0 no. of subjects (%)
SAD (fasted) 150 mg, n = 5
  No. of TEAEs: 6
  No. of deaths: 0 no. of subjects (%)
  No. of subjects with at least one Related TEAE: 3 (60.0) no. of subjects (%)
  No. of subjects with at least one Serious TEAE: 0 no. of subjects (%)
  No. of subjects with at least one TEAE: 4 (80.0) no. of subjects (%)
  No. of subjects withdrawn from study due to a TEAE: 0 no. of subjects (%)
  TEAE Abdominal pain: 0 no. of subjects (%)
  TEAE Back pain: 0 no. of subjects (%)
  TEAE Catheter site pain: 0 no. of subjects (%)
  TEAE Dermatitis contact: 1 (20.0) no. of subjects (%)
  TEAE Diarrhea: 0 no. of subjects (%)
  TEAE Dizziness: 0 no. of subjects (%)
  TEAE Dyspepsia: 0 no. of subjects (%)
  TEAE Gastrointestinal sounds abnormal: 1 (20.0) no. of subjects (%)
  TEAE Gingivitis: 0 no. of subjects (%)
  TEAE Headache: 1 (20.0) no. of subjects (%)
  TEAE Medical device site dermatitis: 0 no. of subjects (%)
  TEAE Myalgia: 0 no. of subjects (%)
  TEAE Nausea: 1 (20.0) no. of subjects (%)
  TEAE Presyncope: 0 no. of subjects (%)
  TEAE Somnolence: 0 no. of subjects (%)
SAD (fasted) 225 mg, n = 6
  No. of TEAEs: 7
  No. of deaths: 0 no. of subjects (%)
  No. of subjects with at least one Related TEAE: 0 no. of subjects (%)
  No. of subjects with at least one Serious TEAE: 0 no. of subjects (%)
  No. of subjects with at least one TEAE: 3 (50.0) no. of subjects (%)
  No. of subjects withdrawn from study due to a TEAE: 0 no. of subjects (%)
  TEAE Abdominal pain: 0 no. of subjects (%)
  TEAE Back pain: 0 no. of subjects (%)
  TEAE Catheter site pain: 0 no. of subjects (%)
  TEAE Dermatitis contact: 0 no. of subjects (%)
  TEAE Diarrhea: 0 no. of subjects (%)
  TEAE Dizziness: 0 no. of subjects (%)
  TEAE Dyspepsia: 0 no. of subjects (%)
  TEAE Gastrointestinal sounds abnormal: 0 no. of subjects (%)
  TEAE Gingivitis: 0 no. of subjects (%)
  TEAE Headache: 0 no. of subjects (%)
  TEAE Medical device site dermatitis: 2 (33.3) no. of subjects (%)
  TEAE Myalgia: 1 (16.7) no. of subjects (%)
  TEAE Nausea: 0 no. of subjects (%)
  TEAE Presyncope: 1 (16.7) no. of subjects (%)
  TEAE Somnolence: 0 no. of subjects (%)
[1]
  No. of TEAEs: 33
  No. of deaths: 0 no. of subjects (%)
  No. of subjects with at least one Related TEAE: 4 (14.3) no. of subjects (%)
  No. of subjects with at least one Serious TEAE: 0 no. of subjects (%)
  No. of subjects with at least one TEAE: 19 no. of subjects (%) and 19 (67.9) no. of subjects (%)
  No. of subjects withdrawn from study due to a TEAE: 0 no. of subjects (%)
  TEAE Abdominal pain: 2 (7.1) no. of subjects (%)
  TEAE Back pain: 1 (3.6) no. of subjects (%)
  TEAE Catheter site pain: 1 (3.6) no. of subjects (%)
  TEAE Dermatitis contact: 4 (14.3) no. of subjects (%)
  TEAE Diarrhea: 0 no. of subjects (%)
  TEAE Dyspepsia: 1 (3.6) no. of subjects (%)
  TEAE Gastrointestinal sounds abnormal: 2 (7.1) no. of subjects (%)
  TEAE Gingivitis: 0 no. of subjects (%)
  TEAE Headache: 4 (14.3) no. of subjects (%)
  TEAE Medical device site dermatitis: 2 (7.1) no. of subjects (%)
  TEAE Myalgia: 2 (7.1) no. of subjects (%)
  TEAE Nausea: 3 (10.7) no. of subjects (%)
  TEAE Presyncope: 2 (7.1) no. of subjects (%)
  TEAE Somnolence: 0 no. of subjects (%)
SAD (high fat) 75 mg, n = 5
  No. of TEAEs: 4
  No. of deaths: 0 no. of subjects (%)
  No. of subjects with at least one Related TEAE: 0 no. of subjects (%)
  No. of subjects with at least one Serious TEAE: 0 no. of subjects (%)
  No. of subjects with at least one TEAE: 2 (40.0) no. of subjects (%)
  No. of subjects withdrawn from study due to a TEAE: 0 no. of subjects (%)
  TEAE Abdominal pain: 0 no. of subjects (%)
  TEAE Back pain: 0 no. of subjects (%)
  TEAE Catheter site pain: 0 no. of subjects (%)
  TEAE Dermatitis contact: 1 (20.0) no. of subjects (%)
  TEAE Diarrhea: 0 no. of subjects (%)
  TEAE Dizziness: 0 no. of subjects (%)
  TEAE Dyspepsia: 0 no. of subjects (%)
  TEAE Gastrointestinal sounds abnormal: 0 no. of subjects (%)
  TEAE Gingivitis: 0 no. of subjects (%)
  TEAE Headache: 1 (20.0) no. of subjects (%)
  TEAE Medical device site dermatitis: 0 no. of subjects (%)
  TEAE Myalgia: 0 no. of subjects (%)
  TEAE Nausea: 1 (20.0) no. of subjects (%)
  TEAE Presyncope: 0 no. of subjects (%)
  TEAE Somnolence: 0 no. of subjects (%)
SAD and MAD stages
  changes in clinical laboratory results, vital signs, ECGs, or physical examinations: no significant changes
Both stages (SAD and MAD)
  severity of adverse events in GDC-8264-treated subjects: mild
